Data on 16 molecules can be found in PubChem BioAssay.

As a reminder, the viability is a read-out of living cells in per cent, often relative to untreated cells. The term inhibition denotes the relative decrease from the control value, in per cent.

Assay [1] is described as follows: reducers of endogenous Her2 protein level, primary screen, SKBR3 breast tumor cells, AlphaScreen, ATP viability (AID 461;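 active = Her2 level under about 52% in both replicate screens, with viability over 70% of control, limit read from the data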;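 for Her2 level: lower value means less Her2 protein in the cells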;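 for viability: percent of carrier control wells set as 100% viability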). The settings on record: 18-24 h, measured here: SKBR3 viability, ATP luminescence, at 10 µM. For orientation: Bead proximity is the source of the signal in Alpha formats.
In assay [2] the target is Receptor tyrosine-protein kinase erbB-2 (Homo sapiens) (UniProt P04626). Described as above. The note with it: 18-24 h, at 10 µM, stronger effect = lower value.
The nature of assay [3]: SK-BR-3 cell growth inhibitors, pilot screen, 24 h, human (AID 572;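 active = viability at or below 10% of carrier control in both of two separate runs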;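 note: compound exposure lasted between 18 and 24 h rather than exactly 24 h; 100% = carrier-treated control wells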). The settings on record: SK-BR-3 viability, CellTiter-Glo luminescence, at 10 µM, stronger effect = lower value. Background: In ATP-based viability assays light output follows the ATP content of the culture.
Assay [4] can be described thus: HUVEC growth inhibition – cell-based, human, primary screen (AID 575;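 active = viability at or below 30% in both replicate assays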;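 note: 100% = median of untreated cell wells with 0.1% DMSO on each plate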). The settings on record: HUVEC proliferation, CellTiter-Glo luminescence, 72 h; at 10 µM; stronger effect = lower value. The essentials:
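System: primary human umbilical vein endothelial cells; Quantity: 1250 endothelial cells in each well; Buffer or medium: supplemented EBM, 2% fetal bovine serum; Doses: one dose, 10 µM final, 0.1% DMSO; Incubation: 72 h compound incubation; Technique: ATP-based CellTiter-Glo luminescent read; Evaluation: percent of median DMSO-control luminescence; Controls: vehicle and MePR control wells.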

The nature of assay [5]: growth inhibitors of H69AR lung tumor, primary screen, human, duplicate replicates (AID 580;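 active = viability at or under a set limit in both replicates, limit being median viability minus 3 SD, cut at about 48% in these data, passing the limit was not always enough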;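 note: 100% = mean luminescence of untreated wells and 0% = no signal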). The settings on record: H69AR lung tumor cells viability, ATP luminescence, 72 h; at 10 µM; stronger effect = lower value.
A short description of assay [6]: reversal of MRP1-mediated doxorubicin resistance, pilot screen, H69AR cells, doxorubicin co-treatment (AID 601). The note with it: CellTiter-Glo, 72 h, at 10 µM; for differential viability (reversal): stronger effect = higher value.
Assay [7] can be described thus: 384-well plate pilot, post-Golgi transport modulator project, inhibition of yeast transport mutant growth (AID 636; in the data active = inhibition above about 31%). The settings on record: absorbance 615 nm, about 18 h, stronger effect = higher value.
Assay [8] is described as follows: growth suppression of yeast trafficking mutant, preliminary HTS, modulators of trafficking downstream of Golgi apparatus project, 1536-format plate, OD 615 nm (AID 637; in the data active = inhibition above about 30%). The settings on record: yeast transport mutant growth, absorbance 615 nm, 18 h; stronger effect = higher value.
Where [9] appears, read: H69AR cells + 2 uM doxorubicin, measured here: viability with 2 uM doxorubicin, stronger effect = lower value.
Setting [10] is: H69AR cells, compound alone cytotoxicity.

Activity calls are given as the source filed them.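 Rule for the calls, unless noted: active = viability loss from added drug above about 55%, and viability with drug at most 40%, in both replicates (limit read from the data, passing the limit was not always enough); inconclusive = both conditions met in only one replicate; inactive = neither replicate meets both conditions.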

Sequence of Receptor tyrosine-protein kinase erbB-2 (Homo sapiens) (P04626 whole entry, looked up): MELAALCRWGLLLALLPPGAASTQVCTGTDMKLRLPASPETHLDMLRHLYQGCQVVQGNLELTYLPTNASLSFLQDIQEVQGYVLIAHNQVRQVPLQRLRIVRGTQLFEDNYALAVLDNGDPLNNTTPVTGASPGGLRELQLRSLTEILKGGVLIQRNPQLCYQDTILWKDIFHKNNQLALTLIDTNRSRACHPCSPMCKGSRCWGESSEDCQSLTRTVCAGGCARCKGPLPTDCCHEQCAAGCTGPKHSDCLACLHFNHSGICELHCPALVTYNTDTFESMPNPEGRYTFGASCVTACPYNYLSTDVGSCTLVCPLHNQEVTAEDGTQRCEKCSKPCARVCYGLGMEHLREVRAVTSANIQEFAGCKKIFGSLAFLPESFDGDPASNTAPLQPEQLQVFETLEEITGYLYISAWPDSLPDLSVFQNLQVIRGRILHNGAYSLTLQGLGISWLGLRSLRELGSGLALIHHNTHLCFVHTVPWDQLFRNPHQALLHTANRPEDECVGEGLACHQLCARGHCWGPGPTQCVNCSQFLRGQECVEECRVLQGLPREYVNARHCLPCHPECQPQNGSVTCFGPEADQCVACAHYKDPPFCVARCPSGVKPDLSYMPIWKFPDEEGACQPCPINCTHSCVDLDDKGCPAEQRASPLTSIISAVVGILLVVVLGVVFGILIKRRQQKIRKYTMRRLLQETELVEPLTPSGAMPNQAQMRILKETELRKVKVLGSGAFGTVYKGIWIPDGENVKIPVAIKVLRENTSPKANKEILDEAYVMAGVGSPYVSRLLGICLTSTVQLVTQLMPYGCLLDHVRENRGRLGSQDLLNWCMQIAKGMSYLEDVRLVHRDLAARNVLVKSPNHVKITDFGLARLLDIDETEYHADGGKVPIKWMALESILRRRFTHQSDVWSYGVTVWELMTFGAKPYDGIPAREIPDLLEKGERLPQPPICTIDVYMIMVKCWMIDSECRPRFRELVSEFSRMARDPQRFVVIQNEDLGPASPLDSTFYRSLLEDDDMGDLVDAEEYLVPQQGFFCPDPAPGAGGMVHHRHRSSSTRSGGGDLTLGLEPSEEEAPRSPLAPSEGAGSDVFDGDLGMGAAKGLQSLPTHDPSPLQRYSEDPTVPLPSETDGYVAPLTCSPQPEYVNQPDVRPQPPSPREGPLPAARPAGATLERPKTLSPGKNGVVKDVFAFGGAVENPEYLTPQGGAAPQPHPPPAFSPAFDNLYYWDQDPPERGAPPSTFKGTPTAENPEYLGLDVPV

As to `Cc1ccc(SCc2[nH]nc3c2C(c2ccc(C)o2)C(C#N)=C(N)O3)cc1` (stereo not given), the viability in assay [1] is 91%; in assay [3], 91% (inactive); in assay [4] it was 74.3% (inactive); in assay [5], 76.8% (inactive); in assay [6] (setting [9]), 82.4%; in assay [6] (setting [10]), 76.8%. The Her2 level in assay [2] was 88% (inactive). Moreover, the differential viability (reversal) in assay [6] (H69AR cells + 2 uM doxorubicin) is -5.55% (inactive). Moreover, the inhibition in assay [7] was -7.03% (inactive); in assay [8], 2.06% (inactive).
Take `CCN(CC)C(=O)Cn1c(=O)n(Cc2ccccc2Cl)c2c1c(=O)n(C)c(=O)n2C`: the viability in assay [1] is 98%; in assay [3], 98% (inactive); in assay [4] it was 98.6% (inactive); in assay [5] it was 93.7% (inactive); in assay [6] (setting [9]), 89.5%; in assay [6] (setting [10]), 93.7%. Moreover, in assay [2], the Her2 level is 100% (inactive). Moreover, the differential viability (reversal) in assay [6] (H69AR cells + 2 uM doxorubicin) is 4.23% (inactive). In addition, the figures for the inhibition in assay [7] and in assay [8] were -0.93% (inactive) and -4.13% (inactive), respectively.
For `O=S(=O)(NC1=NCCC1)c1cccs1`, the viability in assay [1] was 106%; in assay [3], 106% (inactive); in assay [4] it was 114% (inactive); in assay [5], 107% (inactive); in assay [6] (setting [9]), 91.2%; in assay [6] (setting [10]), 107%. For the same molecule, in assay [2], the Her2 level is 94% (inactive). Also, in assay [6] (H69AR cells + 2 uM doxorubicin), the differential viability (reversal) was 15.3% (inactive). The inhibition in assay [7] is -5.68% (inactive); in assay [8] it was -2.67% (inactive).
Consider `COc1ccc(C)cc1S(=O)(=O)N(CC(=O)O)c1ccccc1`, for which the viability in assay [1] was 118%; in assay [3] it was 118% (inactive); in assay [4], 106% (inactive); in assay [5], 86.1% (inactive); in assay [6] (setting [9]) it was 97.2%; in assay [6] (setting [10]), 86.1%. In addition, in assay [2], the Her2 level is 114% (inactive). In addition, the differential viability (reversal) in assay [6] (H69AR cells + 2 uM doxorubicin) is -11.2% (inactive). Moreover, the inhibition in assay [7] is -2.84% (inactive); in assay [8], 4.75% (inactive).
Regarding `O=C(CCn1c(=O)sc2ccccc21)Nc1nccs1`, the viability in assay [1] is 98.5%; in assay [3], 98.5% (inactive); in assay [4] it was 115% (inactive); in assay [5] it was 108% (inactive); in assay [6] (setting [9]) it was 91.5%; in assay [6] (setting [10]), 108%. Further, the Her2 level in assay [2] was 97% (inactive). In assay [6] (H69AR cells + 2 uM doxorubicin), the differential viability (reversal) was 16.8% (inactive). Moreover, the inhibition is -2.6% (inactive) in assay [7] and -0.95% (inactive) in assay [8].
Regarding `O=C1CCc2cc(S(=O)(=O)N3CCC(C(=O)Nc4nccs4)CC3)ccc2N1`, the viability in assay [1] was 98%; in assay [3], 98% (inactive); in assay [4], 110% (inactive); in assay [5] it was 85.3% (inactive); in assay [6] (setting [9]) it was 80.3%; in assay [6] (setting [10]) it was 85.3%. In assay [2], the Her2 level was 105% (inactive). Also, the differential viability (reversal) in assay [6] (H69AR cells + 2 uM doxorubicin) is 4.98% (inactive). In addition, the inhibition in assay [7] was -1.67% (inactive); in assay [8] it was -1.17% (inactive).
`O=C(CSc1ncnc2ccccc12)NCCCO`: the viability in assay [1] was 104%; in assay [3] it was 104% (inactive); in assay [4] it was 103% (inactive); in assay [5], 103% (inactive); in assay [6] (setting [9]), 91.1%; in assay [6] (setting [10]), 103%. Also, the Her2 level in assay [2] is 80% (inactive). In assay [6] (H69AR cells + 2 uM doxorubicin), the differential viability (reversal) is 12.2% (inactive). Besides, the inhibition is -0.65% (inactive) in assay [7] and 4.92% (inactive) in assay [8].
As to `CCc1ccc(CNCc2cccnc2)cc1`, the viability in assay [1] was 91%; in assay [3] it was 91% (inactive); in assay [4] it was 91.2% (inactive); in assay [5], 92.4% (inactive); in assay [6] (setting [9]) it was 85.4%; in assay [6] (setting [10]), 92.4%. For the same molecule, the Her2 level in assay [2] is 100% (inactive). In addition, the differential viability (reversal) in assay [6] (H69AR cells + 2 uM doxorubicin) is 6.96% (inactive). Also, the inhibition is -1.82% (inactive) in assay [7] and -2% (inactive) in assay [8].
In the case of `CC(C)Nc1ncnc2c1cnn2-c1ccccc1`, the viability is 95.5% in assay [1]; 95.5% (inactive) in assay [3]; 88.3% (inactive) in assay [4]; 94.7% (inactive) in assay [5]; 90.5% in assay [6] (setting [9]); 94.7% in assay [6] (setting [10]). In addition, the Her2 level in assay [2] was 104% (inactive). The differential viability (reversal) in assay [6] (H69AR cells + 2 uM doxorubicin) is 4.19% (inactive). The inhibition is 0% (inactive) in assay [7] and -8.33% (inactive) in assay [8].
Take `Cc1ccc(NC(=O)CNc2cccc(C)c2C)c(C)c1`: the viability in assay [1] is 106%; in assay [3] it was 106% (inactive); in assay [4], 98.3% (inactive); in assay [5], 79.2% (inactive); in assay [6] (setting [9]), 69%; in assay [6] (setting [10]), 79.2%. Also, the Her2 level in assay [2] was 86.5% (inactive). For the same molecule, in assay [6] (H69AR cells + 2 uM doxorubicin), the differential viability (reversal) is 10.1% (inactive). Moreover, the inhibition in assay [7] is -0.53% (inactive); in assay [8], -1.45% (inactive).
In the case of `COc1cccc(CNC(=O)C2CCN(c3cnccn3)CC2)c1`, the viability in assay [1] was 87.5%; in assay [3] it was 87.5% (inactive); in assay [4], 88.4% (inactive); in assay [5], 96.2% (inactive); in assay [6] (setting [9]), 87.3%; in assay [6] (setting [10]) it was 96.2%. Further, the Her2 level in assay [2] was 118% (inactive). Further, the differential viability (reversal) in assay [6] (H69AR cells + 2 uM doxorubicin) is 8.93% (inactive). Besides, the inhibition in assay [7] is -4.67% (inactive); in assay [8], 16.8% (inactive).
Regarding `COc1ccccc1Nc1nc(N)nc(CSc2nccc(C)n2)n1`, the viability in assay [1] is 99%; in assay [3], 99% (inactive); in assay [4], 107% (inactive); in assay [5], 91% (inactive); in assay [6] (setting [9]), 85.7%; in assay [6] (setting [10]), 91%. In addition, the Her2 level in assay [2] is 90.5% (inactive). Further, the differential viability (reversal) in assay [6] (H69AR cells + 2 uM doxorubicin) was 5.23% (inactive). The results for the inhibition in assay [7] and in assay [8] were -3.82% (inactive) and 0% (inactive), respectively.
Take `CCCOC(=O)CSc1nc(N)c(C#N)c(CC)c1C#N`: the viability in assay [1] was 99.5%; in assay [3] it was 99.5% (inactive); in assay [4], 105% (inactive); in assay [5] it was 94.6% (inactive); in assay [6] (setting [9]), 93.9%; in assay [6] (setting [10]) it was 94.6%. Besides, the Her2 level in assay [2] is 116% (inactive). Also, in assay [6] (H69AR cells + 2 uM doxorubicin), the differential viability (reversal) was 0.73% (inactive). Besides, the inhibition in assay [7] is 2% (inactive); in assay [8], 0.16% (inactive).
With `CCCC(=O)N1c2ccccc2NC2=C(C(=O)CCC2)C1c1ccc(F)cc1` (stereo not given), the viability was 98.5% in assay [1]; 98.5% (inactive) in assay [3]; 96.9% (inactive) in assay [4]; 91.6% (inactive) in assay [5]; 91.7% in assay [6] (setting [9]); 91.6% in assay [6] (setting [10]). Moreover, in assay [2], the Her2 level was 78% (inactive). The differential viability (reversal) in assay [6] (H69AR cells + 2 uM doxorubicin) is -0.1% (inactive). Also, the inhibition in assay [7] is -0.14% (inactive); in assay [8], 3.81% (inactive).
For the molecule `Cc1ccc(-n2ncc3c(=O)n(CC(=O)NC4CCCCC4)cnc32)cc1C`, the viability was 105% in assay [1]; 105% (inactive) in assay [3]; 92.7% (inactive) in assay [4]; 87.4% (inactive) in assay [5]; 85.8% in assay [6] (setting [9]); 87.4% in assay [6] (setting [10]). In assay [2], the Her2 level is 108% (inactive). Moreover, in assay [6] (H69AR cells + 2 uM doxorubicin), the differential viability (reversal) is 1.56% (inactive). The values for the inhibition in assay [7] and in assay [8] were -3.68% (inactive) and -1.13% (inactive), respectively.
With `COc1cc(OC)cc(-c2nnc(SCC(=O)Nc3cc(C)on3)o2)c1`, the viability in assay [1] was 92.5%; in assay [3], 92.5% (inactive); in assay [4], 82.7% (inactive); in assay [5], 79.6% (inactive); in assay [6] (setting [9]), 87.6%; in assay [6] (setting [10]), 79.6%. The Her2 level in assay [2] is 81% (inactive). Besides, the differential viability (reversal) in assay [6] (H69AR cells + 2 uM doxorubicin) is -7.97% (inactive). The inhibition in assay [7] is -5.53% (inactive); in assay [8] it was -4.33% (inactive).
